Published values gathered from unrelated publications.
PPO3: PPO3 (Agaricus bisporus, UniProt C7FF04)
PDE4A: 3',5'-cyclic-AMP phosphodiesterase 4A (PDE4A, Homo sapiens, UniProt P27815)
PDE5A: cGMP-specific 3',5'-cyclic phosphodiesterase (PDE5A, Homo sapiens, UniProt O76074)
KDM1A: Lysine-specific histone demethylase 1A (KDM1A, Homo sapiens, UniProt O60341)
PFF0160c: Dihydroorotate dehydrogenase (quinone), mitochondrial (PFF0160c, Plasmodium falciparum, UniProt Q08210)
AURKB: Aurora kinase B (AURKB, Homo sapiens, UniProt Q96GD4)
HDAC2: Histone deacetylase 2 (HDAC2, Homo sapiens, UniProt Q92769)
PARP1: Poly [ADP-ribose] polymerase 1 (PARP1, Homo sapiens, UniProt P09874)
MEP1A: Meprin A subunit alpha (MEP1A, Homo sapiens, UniProt Q16819)

Compound	target	test	conditions	IC50 [µM]
Nc1nc(N)c(N=Nc2ccccc2[N+](=O)[O-])c(Cl)n1	PPO3	enzyme activity, inhibitor, absorbance	–	24.7
COc1ccc(C2=NN(C3CCCCCC3)C(=O)[C@@H]3CC=CC[C@H]23)cc1-c1ccc(C(=O)NCC(N)=O)cc1 (relative stereo)	PDE4A	enzyme activity, inhibitor	–	0.316
CC1Cc2ccccc2N1C(=O)NCCCCN(C)[C@@H]1Cc2cccc3[nH]c(=O)n(c23)C1 (mixture of isomers)	5-hydroxytryptamine receptor 2A (HTR2A, Homo sapiens, UniProt P28223)	ligand displacement, radioligand	–	4.12
O=C(Nc1ccn(Cc2ccc(O)cc2C(F)(F)F)n1)c1c(F)cccc1F	Transient receptor potential cation channel subfamily A member 1 (TRPA1, Homo sapiens, UniProt O75762)	ion current, inhibitor	–	> 10
COC(=O)[C@@H]1Cc2c([nH]c3ccccc23)[C@H](c2cccnc2)N1	PDE5A	enzyme activity, inhibitor, FP	–	> 10
CC(=O)Nc1ccc(N=Nc2c(N)nc(N)nc2N)cc1	PPO3	enzyme activity, inhibitor, absorbance	–	29.8
CC(C)(C)N1C(=O)[C@@H]2Cc3c([nH]c4ccccc34)[C@@H](c3cccnc3)N2C1=O	PDE5A	enzyme activity, inhibitor, FP	–	0.18
COc1cc(C[C@H]2C(=O)OC[C@@H]2Cc2ccc(OC)c(OC)c2)ccc1O	PDE5A	enzyme activity, inhibitor	–	> 20
CCCSc1nc(Sc2nnnn2C)c2nnn(C3CCCC3)c2n1	KDM1A	enzyme activity, inhibitor, fluorescence	–	0.413
CCOCc1nc(O)c(-c2nnc(Cc3ccc(Cl)cn3)o2)c(O)c1-c1c(OC)cccc1OC	Cannabinoid receptor 1 (CNR1, Homo sapiens, UniProt P21554)	ligand displacement, radioligand	–	> 30
Cc1cc(Nc2cccc(Cl)c2)n2nc(CC(C)C)nc2n1	PFF0160c	enzyme activity, inhibitor	–	> 10
CCN1C(=O)[C@H]2Cc3c([nH]c4ccccc34)[C@H](c3ccc(OC)c(OC)c3)N2C1=O	PDE5A	enzyme activity, inhibitor, FP	–	7
COc1ccc2c(Oc3ccc4c(C(=O)Nc5ccccc5N)cccc4c3)ccnc2c1	AURKB	enzyme activity, inhibitor	–	0.009
CC(C)C[C@H]1CC(=O)N2CCC[C@H]2C(=O)N[C@@H](CCCCCC(=O)NO)C(=O)N[C@@H](Cc2c[nH]c3ccccc23)C(=O)N1	HDAC2	enzyme activity, inhibitor	–	0.0035
Cc1cc(Nc2cccc(Cl)c2)n2nc(OCCN)nc2n1	PFF0160c	enzyme activity, inhibitor	–	> 10
COc1ccc([C@@H]2CN(C(=O)[C@@H](O)CO)C[C@@]2(C)[C@@H](C)O)cc1OC1CN(c2ccc(C)cn2)C1	PDE4A	enzyme activity, inhibitor	–	9e-05
COC(=O)[C@H]1Cc2c([nH]c3ccccc23)[C@H](c2ccc(OC)c(OC)c2)N1C(=O)CCl	PDE5A	enzyme activity, inhibitor, FP	–	> 10
O=C(O)CCCC(=O)N1CCN(C(=O)c2cc(Cc3n[nH]c(=O)c4ccccc34)ccc2F)CC1	PARP1	enzyme activity, inhibitor	–	0.0067
Cc1ccc(N=Nc2c(N)nc(N)nc2Cl)cc1	PPO3	enzyme activity, inhibitor, absorbance	–	42
COc1ccc([C@@H]2c3[nH]c4ccccc4c3C[C@H]3C(=O)N(C(C)(C)C)C(=O)N23)cc1OC	PDE5A	enzyme activity, inhibitor, FP	–	6.21
Cc1ccc(C(C)C)cc1NC(=O)COC(=O)/C=C/c1ccc(Cl)cc1	PPO3	enzyme activity, inhibitor	–	16.7
Cc1cc(Nc2ccc3c(c2)CCCC3)n2ccnc2n1	PFF0160c	enzyme activity, inhibitor	–	0.1

Compound	target	test	conditions	IC50 [µM]
O=C1[C@@H]2Cc3c([nH]c4ccccc34)[C@@H](c3cccnc3)N2C(=O)N1c1ccc(Cl)cc1	PDE5A	enzyme activity, inhibitor, FP	–	1.25
Cc1cc(Nc2ccc(C(F)(F)F)cc2)n2nc(OCCN)nc2n1	PFF0160c	enzyme activity, inhibitor	–	> 10
O=C(CCN(Cc1cccnc1)Cc1ccc2c(c1)OCO2)NO	MEP1A	enzyme activity, inhibitor	–	0.464
CCCCC[C@H](O)/C=C/[C@H]1[C@@H]2CO[C@@H](C2)[C@@H]1C/C=C\CCCC(=O)O	Thromboxane A2 receptor (TBXA2R, Homo sapiens, UniProt P21731)	ligand displacement, radioligand	–	0.013
Cc1cc(Nc2ccc(Cl)cc2)n2nc(OCCN)nc2n1	PFF0160c	enzyme activity, inhibitor	–	> 10
C[S+]([O-])c1ccc(-c2nc(-c3ccncc3)c(-c3ccc(F)cc3)[nH]2)cc1 (stereo not shown)	Serine/threonine-protein kinase A-Raf (ARAF, Homo sapiens, UniProt P10398)	enzyme activity, inhibitor	lysate	> 10
CNc1cc(Nc2ccc(C(F)(F)F)cc2)n2ncnc2n1	PFF0160c	enzyme activity, inhibitor	–	7.4
Cc1cc(Nc2cccc(Cl)c2)n2nc(CN)nc2n1	PFF0160c	enzyme activity, inhibitor	–	> 10
CCCON(Cc1ccc(C(=O)NO)cc1)C(=O)Nc1ccccc1	HDAC2	enzyme activity, inhibitor, fluorescence	–	1.42
Cc1cc(Nc2ccc(S(F)(F)(F)(F)F)cc2)n2nc(OCCN(C)C)nc2n1	PFF0160c	enzyme activity, inhibitor	–	> 10
O=C(CCN(Cc1ccc2c(c1)OCO2)Cc1ccc(Cl)c(O)c1F)NO	MEP1A	enzyme activity, inhibitor	–	0.159
Cc1ccc(C(C)C)cc1NC(=O)COC(=O)/C=C/c1ccccc1O	PPO3	enzyme activity, inhibitor	–	1.81
Cc1[nH]ncc1C(=O)N1CCC(C)(NC(=O)c2c[nH]c(=O)c3ccccc23)C1 (stereo not shown)	PARP1	enzyme activity, inhibitor	–	0.794
CC(C)(C)n1nc(-c2cnc3cc(OC4CC4)ccc3c2)c(C(N)=O)c1N	AURKB	cell-free assay, inhibitor	–	> 10
CCCCc1ccc(-c2ccc(-c3cc(C(=O)O)c4cccc([N+](=O)[O-])c4n3)o2)cc1	Eukaryotic initiation factor 4A-I (EIF4A1, Homo sapiens, UniProt P60842)	ATPase activity, inhibitor, absorbance	–	27.5
CC[C@@H](C(=O)Nc1ccc(C(N)=O)c(F)c1)n1cc(OC)c(-c2cc(Cl)ccc2-n2cc(C(F)(F)F)nn2)cc1=O	Vitamin K-dependent protein C (PROC, Homo sapiens, UniProt P04070)	enzyme activity, inhibitor	–	> 10
Cc1ccc(C(C)C)cc1NC(=O)COC(=O)/C=C/c1ccc(O)cc1	PPO3	enzyme activity, inhibitor	–	1.41
Cc1cc(Nc2ccc(Cl)cc2)n2nc(CN)nc2n1	PFF0160c	enzyme activity, inhibitor	–	> 10
CCCSc1nc(Sc2nnnn2C)c2nnn(CCc3cccs3)c2n1	KDM1A	enzyme activity, inhibitor, fluorescence	–	0.339
CNCCOc1nc2nc(C)cc(Nc3ccc(C(F)(F)F)cc3)n2n1	PFF0160c	enzyme activity, inhibitor	–	> 10
COc1cc2c(cc1OC)-c1c/c(=N\c3c(C)cc(C)cc3C)n(C)c(=O)n1CC2	PDE5A	enzyme activity, inhibitor, FP	–	3.4
